The values that follow come from article PMC11182071 (Journal of Enzyme Inhibition and Medicinal Chemistry, 2024).

For data set [1], the target named is T1, PTP1B (Homo sapiens, UniProt P18031).
T1 sequence (P18031 1-435): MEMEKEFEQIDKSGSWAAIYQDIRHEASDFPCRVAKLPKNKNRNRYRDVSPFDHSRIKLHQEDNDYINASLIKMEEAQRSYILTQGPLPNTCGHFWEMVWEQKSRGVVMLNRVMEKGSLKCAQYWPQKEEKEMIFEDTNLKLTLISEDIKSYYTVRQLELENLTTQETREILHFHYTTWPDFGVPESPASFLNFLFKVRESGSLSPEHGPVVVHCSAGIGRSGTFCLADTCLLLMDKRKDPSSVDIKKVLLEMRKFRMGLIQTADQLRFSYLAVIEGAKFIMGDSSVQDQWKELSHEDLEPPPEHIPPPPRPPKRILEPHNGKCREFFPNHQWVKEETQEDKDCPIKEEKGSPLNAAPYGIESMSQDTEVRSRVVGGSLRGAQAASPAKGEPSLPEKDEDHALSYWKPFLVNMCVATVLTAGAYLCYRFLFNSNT
Description: Protein tyrosine phosphatase 1B inhibition assay. The format is biochemical. As to conditions: for inhibition at 50 µM: read-out: PTP1B inhibition (% at 50 μM).

Data set [2] concerns α-glucosidase. Description: α-Glucosidase inhibition assay. Format: biochemical, yeast. As to conditions: for α-glucosidase inhibition (% at 50 μM): mean ± SD, n=3.
In data set [3] the target is T2, α-amylase (Sus scrofa, UniProt P00690).
T2 sequence (P00690 16-511): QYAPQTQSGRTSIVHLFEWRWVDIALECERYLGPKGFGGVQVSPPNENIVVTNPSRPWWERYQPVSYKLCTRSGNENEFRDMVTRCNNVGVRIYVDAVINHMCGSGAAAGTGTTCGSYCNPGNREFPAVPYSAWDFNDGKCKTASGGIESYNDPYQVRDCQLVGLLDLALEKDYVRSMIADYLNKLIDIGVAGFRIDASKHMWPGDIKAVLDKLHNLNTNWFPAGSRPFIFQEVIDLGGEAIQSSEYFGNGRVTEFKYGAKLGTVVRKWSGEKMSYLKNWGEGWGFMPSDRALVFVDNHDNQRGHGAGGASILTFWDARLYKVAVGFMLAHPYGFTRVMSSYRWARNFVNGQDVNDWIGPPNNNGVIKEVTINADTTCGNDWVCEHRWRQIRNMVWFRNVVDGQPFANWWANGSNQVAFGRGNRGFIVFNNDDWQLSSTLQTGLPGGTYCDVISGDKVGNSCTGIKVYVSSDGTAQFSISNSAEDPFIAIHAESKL
Description: α-amylase inhibition assay. As to conditions: read-out: α-amylase inhibition (% at 250 μM). The format is biochemical, porcine.

The target of data set [4] is T1, PTP1B. The data set can be described thus: PTP1B inhibition kinetic assay. Format: biochemical. In short, it runs like this:
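PTP1B at 100 nM reacted with p-nitrophenyl phosphate at 1, 2, 5 and 10 mM and test compound at 0, 0.5, 1.0 and 5.0 μM. Absorbance read every 3 min. Velocity taken from the time–Δabs plot. Inhibition mode from Lineweaver-Burk double-reciprocal plots; Ki from Dixon plots. Triplicate.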

In data set [5] the test system is insulin-resistant HepG2 cells. Description: In vitro glucose consumption assay in insulin-resistant HepG2 cells. The format is cell-based, human. As to conditions: 24 h treatment; vs model group. In a few lines: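 HepG2 seeded in 6-well plates at 1 × 10^5 cells/well for 24 h. Serum-starved 2 h, then made insulin-resistant with 1 × 10−6 mol/l insulin for 48 h at 37 °C, 5% CO2. Groups: control, model, low/middle/high dose of free or liposomal test compound (top 100 μg/mL), blank liposome. After 24 h treatment, medium glucose measured by glucose oxidase kit; consumption = blank-well minus sample-well glucose. Mean ± SD, n = 3.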

A short description of data set [6]: Solubility observations. Format: physicochemical. As to conditions: medium not stated.

In general, IC50 refers to the midpoint of a concentration-inhibition curve. For orientation: inhibition means the percentage by which the read-out fell short of the control. Usually Ki stands for a measure of affinity in units of concentration, obtained from inhibition or displacement. For `CC(C)=C[C@H]1C=C([C@H]2CC[C@]3(C)[C@@H]2CC[C@@H]2[C@@]4(C)CC[C@H](O)C(C)(C)[C@@H]4CC[C@]23C)C(=O)O1` [Compound 7, gypensapogenin D], in data set [1], it took 8.17 ± 0.63 µM to reach half-maximal inhibition (IC50) and the inhibition at 50 µM was found to be 83.49 ± 0.62%. The “α-glucosidase inhibition (% at 50 μM)” value in data set [2] worked out at 61.94 ± 1.54%. Also, the IC50 in data set [2] (read-out: α-glucosidase IC50, mean ± SD of three replications) was 27.15 ± 0.17 µM. For the same molecule, the inhibition at 250 µM in data set [3] is 11.6 ± 1.24%. The Ki in data set [4] came out at 4.29 µM. In addition, in data set [4] (Lineweaver-Burk double reciprocal plot), the “Inhibition type against PTP1B (Lineweaver-Burk plot)” value is listed as “competitive inhibitors”. Moreover, in data set [5], the “Glucose consumption in insulin-resistant HepG2 cells” value is reported as “did not improve the reduction of glucose consumption”. In addition, in data set [6], the Solubility entry was “poorly solubility”.

Regarding `CC(C)=C1CC=C([C@H]2CC[C@]3(C)[C@@H]2CC[C@@H]2[C@@]4(C)CC[C@H](O)C(C)(C)[C@@H]4CC[C@]23C)C1=O` [Compound 6, gypensapogenin C], the inhibition at 50 µM in data set [1] is 78.9 ± 0.87%. The “α-glucosidase inhibition (% at 50 μM)” value in data set [2] is reported as 24.64 ± 0.65%.

On to `CC(C)=C1CC([C@H]2CC[C@]3(C)[C@@H]2CC[C@@H]2C4=C(CC[C@]23C)C(C)(C)[C@@H]2CC[C@H]4O2)=CC1=O` [Compound 5, gypensapogenin B], for which, in data set [1], the inhibition at 50 µM is 67.1 ± 1.33%. The “α-glucosidase inhibition (% at 50 μM)” value in data set [2] is recorded as 25.55 ± 1.75%.

Regarding `C[C@H]1O[C@H](O[C@H]2[C@H](O)[C@@H](O)[C@@H](O[C@H]3[C@H](O)[C@@H](O)C(O)O[C@@H]3CO)O[C@@H]2CO)[C@H](O)[C@@H](O)[C@@H]1N[C@H]1C=C(CO)[C@@H](O)[C@H](O)[C@H]1O` (stereo partly drawn) [Acarbose, reference compound], in data set [2], the “α-glucosidase inhibition (% at 50 μM)” value was determined as 96.51 ± 0.02%.

Take `CC(C)=C1CC=C([C@H]2CC[C@]3(C)[C@@H]2CC[C@@H]2C4=C(CC[C@]23C)C(C)(C)[C@@H]2CC[C@H]4O2)C1=O` [Compound 4, gypensapogenin A]: the inhibition at 50 µM in data set [1] worked out at 65.9 ± 1.69%. Moreover, the “α-glucosidase inhibition (% at 50 μM)” value in data set [2] is 25.80 ± 0.71%. For the same molecule, the inhibition at 250 µM in data set [3] was found to be 31.81 ± 0.02%.

Take `[Na+].[Na+].[Na+].[O]=[V]([O-])([O-])[O-]` [Na3VO4, reference compound]: the “PTP1B inhibition (% at 50 μM)” value in data set [1] (50 μM, mean ± SD, n=3) came to 98.07 ± 0.51%.
